Experimental data as given in ChEMBL document CHEMBL4020721 (Eur J Med Chem, 2017).

Assays:
NCI-H1993 [1] = assay: Antitumor activity against human NCI-H1993 cells xenografted in BALB/c athymic nude mouse assessed as tumor growth inhibition at 10 mg/kg, po administered once daily for 3 weeks; format: functional; conditions: 504 h, read-out: TGI
Method in brief: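 BALB/c nude mice, 5-6 weeks old, kept under SPF conditions, received 7×10^6 NCI-H1993 cells s.c. in the right flank. At 150-250 mm³ they were sorted and randomized, n=7 per group, with vehicle controls. Dosing was oral, once daily for 3 weeks. […] Mean±SEM, Student's t-test.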

Ephrin type-A receptor 2 = Ephrin type-A receptor 2 (Homo sapiens, UniProt P29317); assay: Inhibition of EPHA2 (unknown origin) using FAM-labeled peptide as substrate preincubated for 5 to 10 mins followed by substrate/ATP addition measured after 30 to 60 mins by mobility shift assay
Method in brief: (§1)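 Caliper mobility-shift assay with FAM-labeled peptide substrate. Buffer: 50 mM HEPES pH 7.5, 0.0015% Brij-35, 10 mM MgCl2, 2 mM DTT, with kinase-specific enzyme levels. […] Incubation was 30-60 min at 28°C, stopped with EDTA buffer. Read-out was % conversion.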

CYP1A2 = molecular target: T1, CYP1A2 (Homo sapiens, UniProt P05177); assay: Time dependent irreversible inhibition of CYP1A2 in human liver microsomes at 10 uM preincubated with compound followed by NADPH addition by LC-MS/MS analysis; format: ADME; conditions: liver microsomes
T1 sequence (P05177 whole entry): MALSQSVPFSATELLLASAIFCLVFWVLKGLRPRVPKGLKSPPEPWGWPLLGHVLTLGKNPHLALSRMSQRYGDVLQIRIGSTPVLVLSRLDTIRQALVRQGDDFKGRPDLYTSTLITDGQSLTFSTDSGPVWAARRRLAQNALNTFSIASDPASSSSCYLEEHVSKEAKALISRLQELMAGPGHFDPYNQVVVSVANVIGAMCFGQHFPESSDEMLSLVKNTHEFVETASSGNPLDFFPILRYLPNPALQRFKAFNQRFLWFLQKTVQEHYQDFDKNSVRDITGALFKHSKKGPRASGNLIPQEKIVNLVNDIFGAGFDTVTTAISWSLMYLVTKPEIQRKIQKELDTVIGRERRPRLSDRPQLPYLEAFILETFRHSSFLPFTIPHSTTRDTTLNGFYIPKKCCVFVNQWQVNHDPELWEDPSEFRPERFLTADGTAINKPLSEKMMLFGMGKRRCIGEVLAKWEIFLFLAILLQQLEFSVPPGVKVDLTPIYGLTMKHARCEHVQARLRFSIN
Method in brief: (§2)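 HLM (0.2 mg/ml) with 10 µM compound were preincubated 0, 5, 10 or 20 min at 37°C with 1 mM NADPH or PBS. Substrate cocktail (halved concentrations) plus NADPH was then added for 10 min. Metabolites were measured by LC-MS/MS. Kobs is the slope of relative activity versus preincubation time.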

Mus musculus = assay: Toxicity in BALB/c athymic nude mouse xenografted with human SNU5 cells assessed as body weight loss at 0.3 to 3 mg/kg, po administered once daily for 2 weeks; format: organism-based; conditions: in vivo, 336 h
Method in brief: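 Female/male BALB/c nude mice (5-6 weeks, SPF). NCI-H1993 cells (7×10^6 in 140 µL) or SNU-5 cells (6×10^6 in 200 µL) injected s.c. into the right flank. Dosing started at mean tumour volume 150-250 mm³ (NCI-H1993) or 100-200 mm³ (SNU-5). Randomized, n = 7 (NCI-H1993) or 6 (SNU-5) per group. Oral dosing once daily; vehicle controls. Body weight and signs of toxicity monitored during treatment.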

CYP3A4 [2] = molecular target: T2, CYP3A4 (Homo sapiens, UniProt P08684); assay: Reversible inhibition of CYP3A4 in human liver microsomes at 10 uM after 20 mins in presence of NADPH by LC-MS/MS analysis; format: ADME; conditions: liver microsomes
T2 sequence (P08684 whole entry): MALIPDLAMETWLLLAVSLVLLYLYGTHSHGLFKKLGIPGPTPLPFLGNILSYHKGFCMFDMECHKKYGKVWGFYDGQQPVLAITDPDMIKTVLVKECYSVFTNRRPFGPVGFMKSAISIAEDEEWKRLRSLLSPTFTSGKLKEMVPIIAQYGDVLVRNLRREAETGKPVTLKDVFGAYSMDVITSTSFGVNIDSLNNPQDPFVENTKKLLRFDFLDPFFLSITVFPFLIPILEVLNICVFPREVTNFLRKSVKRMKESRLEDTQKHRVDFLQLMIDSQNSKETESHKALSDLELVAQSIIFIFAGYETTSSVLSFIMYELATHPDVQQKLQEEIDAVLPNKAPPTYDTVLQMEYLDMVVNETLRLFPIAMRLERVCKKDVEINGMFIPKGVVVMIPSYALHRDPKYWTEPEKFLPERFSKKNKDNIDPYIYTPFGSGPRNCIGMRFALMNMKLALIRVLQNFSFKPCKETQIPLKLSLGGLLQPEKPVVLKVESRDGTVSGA

CYP3A4 [3] = molecular target: T2, CYP3A4; assay: Time dependent irreversible inhibition of CYP3A4 in human liver microsomes at 10 uM preincubated with compound followed by NADPH addition by LC-MS/MS analysis; format: ADME; conditions: liver microsomes; method in brief: as §2
[4] = molecular target: Tyrosine-protein kinase ABL1 (Homo sapiens, UniProt P00519); assay: Inhibition of ABL (unknown origin) using FAM-labeled peptide as substrate preincubated for 5 to 10 mins followed by substrate/ATP addition measured after 30 to 60 mins by mobility shift assay; method in brief: as §1
[5] = molecular target: ALK tyrosine kinase receptor (Homo sapiens, UniProt Q9UM73); assay: Inhibition of ALK (unknown origin) using FAM-labeled peptide as substrate preincubated for 5 to 10 mins followed by substrate/ATP addition measured after 30 to 60 mins by mobility shift assay; method in brief: as §1
Sequence of ALK tyrosine kinase receptor (Q9UM73 whole entry): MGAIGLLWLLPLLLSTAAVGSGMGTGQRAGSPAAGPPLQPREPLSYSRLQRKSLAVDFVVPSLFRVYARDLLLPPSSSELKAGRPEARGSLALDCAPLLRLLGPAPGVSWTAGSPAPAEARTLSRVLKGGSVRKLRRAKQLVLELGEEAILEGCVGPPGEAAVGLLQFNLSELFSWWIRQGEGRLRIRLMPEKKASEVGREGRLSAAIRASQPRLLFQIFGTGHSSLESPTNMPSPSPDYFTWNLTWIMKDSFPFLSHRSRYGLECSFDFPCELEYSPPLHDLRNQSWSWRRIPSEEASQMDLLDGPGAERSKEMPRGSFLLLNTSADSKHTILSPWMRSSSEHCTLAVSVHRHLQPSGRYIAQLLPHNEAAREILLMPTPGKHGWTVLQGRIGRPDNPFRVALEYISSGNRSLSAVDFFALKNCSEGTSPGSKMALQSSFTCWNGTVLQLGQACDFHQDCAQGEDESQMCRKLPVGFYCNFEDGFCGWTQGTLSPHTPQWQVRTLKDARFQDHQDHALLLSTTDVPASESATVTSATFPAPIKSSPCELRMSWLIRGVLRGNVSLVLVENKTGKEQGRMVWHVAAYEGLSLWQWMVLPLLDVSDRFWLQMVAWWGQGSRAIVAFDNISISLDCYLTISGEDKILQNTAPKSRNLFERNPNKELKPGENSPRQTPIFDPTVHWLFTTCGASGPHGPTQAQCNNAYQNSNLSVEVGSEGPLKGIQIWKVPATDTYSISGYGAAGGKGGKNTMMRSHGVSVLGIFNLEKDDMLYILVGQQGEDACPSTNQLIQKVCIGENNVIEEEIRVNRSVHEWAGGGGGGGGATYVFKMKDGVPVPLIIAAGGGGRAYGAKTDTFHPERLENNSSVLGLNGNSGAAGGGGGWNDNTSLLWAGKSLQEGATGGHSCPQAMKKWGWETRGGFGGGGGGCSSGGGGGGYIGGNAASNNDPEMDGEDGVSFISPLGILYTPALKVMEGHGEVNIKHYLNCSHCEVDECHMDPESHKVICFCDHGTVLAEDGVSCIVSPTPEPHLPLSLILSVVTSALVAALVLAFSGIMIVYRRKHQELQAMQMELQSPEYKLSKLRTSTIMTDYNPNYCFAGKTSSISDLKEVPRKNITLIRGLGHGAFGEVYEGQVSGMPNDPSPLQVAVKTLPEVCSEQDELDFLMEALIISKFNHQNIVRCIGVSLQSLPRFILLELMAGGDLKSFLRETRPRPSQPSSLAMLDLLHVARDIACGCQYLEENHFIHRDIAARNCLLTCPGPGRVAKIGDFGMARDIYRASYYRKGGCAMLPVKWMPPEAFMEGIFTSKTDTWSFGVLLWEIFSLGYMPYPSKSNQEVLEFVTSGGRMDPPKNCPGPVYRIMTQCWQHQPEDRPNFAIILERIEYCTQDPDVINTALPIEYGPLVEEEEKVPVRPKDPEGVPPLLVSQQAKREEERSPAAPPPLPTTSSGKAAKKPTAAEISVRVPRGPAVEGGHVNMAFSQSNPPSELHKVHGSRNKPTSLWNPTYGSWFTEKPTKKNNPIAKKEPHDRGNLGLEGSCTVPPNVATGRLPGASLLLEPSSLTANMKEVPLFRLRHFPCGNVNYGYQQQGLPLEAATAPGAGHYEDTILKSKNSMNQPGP

CYP2C9 = CYP2C9 (Homo sapiens, UniProt P11712); assay: Reversible inhibition of CYP2C9 in human liver microsomes at 10 uM after 20 mins by in presence of NADPH LC-MS/MS analysis; format: ADME; conditions: liver microsomes
[6] = molecular target: Vascular endothelial growth factor receptor 2 (Homo sapiens, UniProt P35968); assay: Inhibition of VEGFR2 (unknown origin) using FAM-labeled peptide as substrate preincubated for 5 to 10 mins followed by substrate/ATP addition measured after 30 to 60 mins by mobility shift assay; method in brief: as §1
Sequence of Vascular endothelial growth factor receptor 2 (P35968 whole entry): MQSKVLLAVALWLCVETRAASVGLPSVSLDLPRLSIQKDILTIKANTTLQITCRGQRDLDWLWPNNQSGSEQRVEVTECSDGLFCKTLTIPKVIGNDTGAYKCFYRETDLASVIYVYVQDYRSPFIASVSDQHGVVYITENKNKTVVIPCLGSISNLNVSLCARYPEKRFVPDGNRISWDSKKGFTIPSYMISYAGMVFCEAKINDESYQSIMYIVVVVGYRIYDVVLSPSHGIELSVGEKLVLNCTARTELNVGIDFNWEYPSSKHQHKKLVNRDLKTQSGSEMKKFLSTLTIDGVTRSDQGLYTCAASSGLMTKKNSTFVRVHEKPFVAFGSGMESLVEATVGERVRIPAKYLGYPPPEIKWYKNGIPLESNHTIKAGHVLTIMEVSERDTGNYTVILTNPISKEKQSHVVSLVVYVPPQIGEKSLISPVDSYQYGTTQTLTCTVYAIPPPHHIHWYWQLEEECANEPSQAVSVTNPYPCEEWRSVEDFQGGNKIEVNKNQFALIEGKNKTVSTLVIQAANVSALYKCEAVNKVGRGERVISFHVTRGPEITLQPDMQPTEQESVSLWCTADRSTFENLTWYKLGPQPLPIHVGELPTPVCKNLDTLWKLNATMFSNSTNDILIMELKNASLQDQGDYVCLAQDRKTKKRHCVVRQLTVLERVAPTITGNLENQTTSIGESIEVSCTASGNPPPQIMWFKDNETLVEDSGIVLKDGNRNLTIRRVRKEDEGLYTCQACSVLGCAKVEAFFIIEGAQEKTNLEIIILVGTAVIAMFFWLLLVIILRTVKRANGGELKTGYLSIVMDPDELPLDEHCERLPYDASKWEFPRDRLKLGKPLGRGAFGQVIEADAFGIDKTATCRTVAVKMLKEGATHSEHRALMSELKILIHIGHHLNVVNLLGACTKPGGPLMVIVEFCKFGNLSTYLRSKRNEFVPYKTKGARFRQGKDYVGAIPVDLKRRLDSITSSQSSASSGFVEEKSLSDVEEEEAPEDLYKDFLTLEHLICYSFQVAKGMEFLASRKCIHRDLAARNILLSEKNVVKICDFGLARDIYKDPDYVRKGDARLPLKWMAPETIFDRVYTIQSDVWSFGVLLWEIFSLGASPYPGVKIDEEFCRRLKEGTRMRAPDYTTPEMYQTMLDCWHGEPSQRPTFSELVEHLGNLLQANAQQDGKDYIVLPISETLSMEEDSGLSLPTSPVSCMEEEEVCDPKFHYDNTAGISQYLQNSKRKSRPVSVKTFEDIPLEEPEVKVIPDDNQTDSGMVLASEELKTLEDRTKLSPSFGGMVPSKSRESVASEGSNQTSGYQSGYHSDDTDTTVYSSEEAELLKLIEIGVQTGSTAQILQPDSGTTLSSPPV

CYP2D6 = CYP2D6 (Homo sapiens, UniProt P10635); assay: Time dependent irreversible inhibition of CYP2D6 in human liver microsomes at 10 uM preincubated with compound followed by NADPH addition by LC-MS/MS analysis; format: ADME; conditions: liver microsomes; method in brief: as §2
[7] = molecular target: Proto-oncogene tyrosine-protein kinase Src (Homo sapiens, UniProt P12931); assay: Inhibition of c-Src (unknown origin) using FAM-labeled peptide as substrate preincubated for 5 to 10 mins followed by substrate/ATP addition measured after 30 to 60 mins by mobility shift assay; method in brief: as §1
Sequence of Proto-oncogene tyrosine-protein kinase Src (P12931 2-536 limits assumed): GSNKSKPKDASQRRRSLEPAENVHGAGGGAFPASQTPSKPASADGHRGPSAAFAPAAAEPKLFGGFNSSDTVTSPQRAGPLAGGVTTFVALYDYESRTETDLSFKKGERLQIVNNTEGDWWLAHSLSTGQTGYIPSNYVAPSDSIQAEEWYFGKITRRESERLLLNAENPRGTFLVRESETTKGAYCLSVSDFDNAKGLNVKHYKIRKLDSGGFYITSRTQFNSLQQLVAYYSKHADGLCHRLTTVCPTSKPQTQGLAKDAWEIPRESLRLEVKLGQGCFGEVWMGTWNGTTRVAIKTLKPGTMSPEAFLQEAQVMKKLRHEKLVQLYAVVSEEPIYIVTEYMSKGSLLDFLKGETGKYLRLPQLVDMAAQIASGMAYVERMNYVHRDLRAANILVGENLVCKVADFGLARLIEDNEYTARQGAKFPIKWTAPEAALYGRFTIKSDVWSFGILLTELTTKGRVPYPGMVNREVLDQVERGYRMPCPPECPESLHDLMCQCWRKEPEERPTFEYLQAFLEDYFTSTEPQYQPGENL

[8] = molecular target: Proto-oncogene tyrosine-protein kinase receptor Ret (Homo sapiens, UniProt P07949); assay: Inhibition of RET (unknown origin) using FAM-labeled peptide as substrate preincubated for 5 to 10 mins followed by substrate/ATP addition measured after 30 to 60 mins by mobility shift assay; method in brief: as §1
SNU-5 = assay: Antitumor activity against human SNU5 cells xenografted in BALB/c athymic nude mouse assessed as tumor regression at 3 mg/kg, po administered once daily for 2 weeks; format: functional
Method in brief: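 Nude BALB/c mice, 5-6 weeks old, under SPF conditions, were implanted s.c. in the right flank with 6×10^6 SNU-5 cells. Groups were sorted at 100-200 mm³, n=6, with vehicle controls. Oral dosing once daily for 2 weeks. Percent tumor regression = 100% × (treated day 0 − treated final)/treated day 0. Mean±SEM, Student's t-test.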

[9] = molecular target: Fibroblast growth factor receptor 1 (Homo sapiens, UniProt P11362); assay: Inhibition of FGFR1 (unknown origin) using FAM-labeled peptide as substrate preincubated for 5 to 10 mins followed by substrate/ATP addition measured after 30 to 60 mins by mobility shift assay; method in brief: as §1
Sequence of Fibroblast growth factor receptor 1 (P11362 whole entry): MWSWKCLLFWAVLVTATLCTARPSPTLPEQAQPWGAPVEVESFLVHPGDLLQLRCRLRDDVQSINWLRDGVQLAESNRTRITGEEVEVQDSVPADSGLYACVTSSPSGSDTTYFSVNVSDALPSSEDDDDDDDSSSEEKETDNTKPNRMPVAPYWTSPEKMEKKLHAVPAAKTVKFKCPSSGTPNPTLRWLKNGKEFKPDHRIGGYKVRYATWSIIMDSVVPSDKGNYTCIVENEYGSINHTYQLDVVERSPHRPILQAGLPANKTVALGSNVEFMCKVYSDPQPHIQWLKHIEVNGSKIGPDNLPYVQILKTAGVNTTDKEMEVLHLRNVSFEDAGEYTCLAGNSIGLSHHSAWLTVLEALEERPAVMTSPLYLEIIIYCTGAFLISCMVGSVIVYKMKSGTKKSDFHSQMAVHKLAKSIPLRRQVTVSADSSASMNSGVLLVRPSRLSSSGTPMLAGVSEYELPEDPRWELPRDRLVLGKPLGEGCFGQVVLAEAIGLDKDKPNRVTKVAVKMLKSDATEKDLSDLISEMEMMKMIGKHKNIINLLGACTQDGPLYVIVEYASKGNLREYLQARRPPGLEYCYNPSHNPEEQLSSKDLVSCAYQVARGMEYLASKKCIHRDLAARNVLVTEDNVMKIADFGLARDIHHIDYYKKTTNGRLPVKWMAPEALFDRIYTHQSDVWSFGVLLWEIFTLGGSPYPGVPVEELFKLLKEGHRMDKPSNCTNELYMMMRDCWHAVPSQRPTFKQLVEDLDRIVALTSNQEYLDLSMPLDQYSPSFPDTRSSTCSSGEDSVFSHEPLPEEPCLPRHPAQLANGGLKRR

NCI-H1993 [10] = assay: Growth inhibition of human NCI-H1993 cells after 72 hrs by CCK-8 assay; format: functional, cell-based; conditions: nci-h1993
[11] = Drug recovery in human liver microsomes at 1 uM measured after 30 mins by LC-MS/MS analysis; format: ADME, microsome; conditions: liver microsomes, read-out: Drug recovery
Method in brief: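 Liver microsomes (0.5 mg/ml) were incubated with 1 µM compound at 37°C in 100 mM phosphate buffer pH 7.4 without NADPH for 30 min. Reactions were quenched with acetonitrile/tinidazole internal standard and analysed by LC-MS/MS. Recovery (%) was taken from the compound/internal standard peak area ratio.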

IC50 (Ephrin type-A receptor 2): > 30 µM | inhibition at 10 µM (CYP1A2): < 50% | inhibition at 20 min, 10 µM (CYP3A4 [2]): < 50% | inhibition at 10 µM (CYP3A4 [3]): < 50% | IC50 [4]: > 30 µM | IC50 [5]: > 30 µM | inhibition at 20 min, 10 µM (CYP2C9): < 50% | IC50 [6]: 18.4 µM | inhibition at 10 µM (CYP2D6): < 50% | IC50 [7]: 17.1 µM | IC50 [8]: > 30 µM | IC50 [9]: > 30 µM | IC50 (NCI-H1993 [10]): 0.0011 µM | remaining at 0.5 h, 1 µM [11]: 95%
Compound: CC(c1cc2cc(-c3cnn(C)c3)cnc2cc1F)n1nnc2ncc(-c3cnn(CCO)c3)nc21 (stereo in doubt; 14)
inhibition in vivo at 10 mg/kg (NCI-H1993 [1]): 90.8% | Activity (Mus musculus): Non-Toxic | Activity (SNU-5): 87.9%
